Assay results from ChEMBL document CHEMBL1148342, “Synthesis, X-ray crystal structures, stabilities, and in vitro cytotoxic activities of new heteroarylacrylonitriles” (J Med Chem, 2004).
pIC50: −log10 of the molar value.

Tests used:
[1] = system: YAPC; assay: Compound was tested for growth inhibition against human YAPC cell lines; format: functional, cell-based
How it was run: (§1)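 Cells were grown in RPMI-1640 with 2 g/L NaHCO3 and 10% FCS at 37 °C in 5% CO2, seeded at 1000 cells/well, and dosed 24 h later at five geometric dilutions for 96 h of continuous exposure. Cells were then glutaraldehyde-fixed and stained with crystal violet, with OD read at 570 nm. IC50 was taken from the dose–response data.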

[2] = system: RT-112; assay: Growth inhibition against human RT-112 cell lines; format: functional, cell-based; how it was run: as §1
[3] = system: KYSE-70 cell line; assay: Growth inhibition against human KYSE-70 cell lines; format: functional, cell-based; how it was run: as §1
[4] = system: KYSE-520 cell line; assay: Growth inhibition against human KYSE-520 cell lines; format: functional, cell-based; how it was run: as §1
[5] = system: LCLC-103H cell line; assay: Cytotoxic activity against human LCLC-103H cell line at 20 uM expressed as percent growth value; format: functional
How it was run: (§2)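 Cells in RPMI-1640 with 10% FCS were seeded (1000 cells/well; KYSE-510 500, LCLC-103H 250), then exposed 24 h later for 96 h. Read-out was crystal violet staining of glutaraldehyde-fixed cells at OD 570 nm. Growth (%) = (OD treated − OD at drug addition)/(OD control − OD at drug addition) × 100.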

[6] = system: LCLC-103H cell line; assay: Growth inhibition against human LCLC-103H cell lines; format: functional, cell-based
How it was run: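 LCLC-103H cells were grown in RPMI-1640 with 2 g/L NaHCO3 and 10% FCS (5% CO2, 37 °C) and plated at 250 cells/well. After 24 h, five geometric dilutions were applied continuously for 96 h. Fixation was with glutaraldehyde, followed by crystal violet staining and OD at 570 nm. IC50 came from the dose–response curves.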

[7] = system: SISO; assay: Cytotoxic activity against human SISO cell line at 20 uM; format: functional; how it was run: as §2
[8] = system: 5637; assay: Growth inhibition against human 5637 cell lines; format: functional, cell-based; how it was run: as §1
[9] = system: RT-4; assay: Growth inhibition against human RT-4 cell lines; format: functional, cell-based; how it was run: as §1
[10] = system: MCF7; assay: Growth inhibition against human MCF-7 cell lines; format: functional, cell-based
How it was run: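 MCF-7 was cultured in RPMI-1640 with 2 g/L NaHCO3, 10% FCS, 1 mM pyruvate, MEM salts and amino acids. Plating was 1000 cells/well, then after 24 h, 96 h of continuous exposure at five geometric dilutions. Crystal violet staining of glutaraldehyde-fixed cells was read at 570 nm, and IC50 was derived from the dose–response data.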

[11] = system: SISO; assay: Growth inhibition against human SISO cell lines; format: functional, cell-based; how it was run: as §1
[12] = system: KYSE-510 (human); assay: Growth inhibition against human KYSE-510 cell lines
[13] = system: TERT-RPE1; assay: Compound was tested for growth inhibition against human h-TERTRPE1 cell lines; format: functional, cell-based
How it was run: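 The noncancerous hTERT-immortalized epithelial line h-TERT-RPE1 was grown in DMEM/F-12 with 2 g/L NaHCO3 and 10% FCS (37 °C, 5% CO2) and seeded at 1000 cells/well. Substance was added 24 h later at five geometric dilutions for 96 h continuously. The read-out was crystal violet staining after glutaraldehyde fixation, OD 570 nm, with IC50 from dose–response.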

[14] = system: DAN-G; assay: Growth inhibition against human DAN-G cell lines; format: functional, cell-based; how it was run: as §1
[15] = system: KYSE-510; assay: Cytotoxic activity against human KYSE-510 cell line at 20 uM expressed as percent growth value; format: functional; how it was run: as §2
[16] = system: 5637; assay: Cytotoxic activity against human 5637 cell line at 20 uM expressed as percent growth value; format: functional; how it was run: as §2

Row | Molecule | pIC50 ([1]; Homo sapiens, YAPC) | pIC50 ([2]; Homo sapiens, RT-112) | pIC50 ([3]; Homo sapiens, KYSE-70) | pIC50 ([4]; Homo sapiens, KYSE-520) | Activity [5] | pIC50 ([6]; Homo sapiens, LCLC-103H) | Activity [7] | pIC50 ([8]; Homo sapiens) | pIC50 ([9]; Homo sapiens, RT-4) | pIC50 ([10]; Homo sapiens, MCF7) | pIC50 ([11]; Homo sapiens, SISO) | pIC50 ([12]; Homo sapiens, KYSE-510) | pIC50 ([13]; Homo sapiens, RPE-1) | pIC50 ([14]; Homo sapiens, DAN-G) | Activity [15] | also measured
1 | N#C/C(=C\c1ccc([N+](=O)[O-])o1)c1n[nH]c(-c2ccccc2)n1 | 5.85 | 5.82 | 5.93 | 5.79 | -8.4 | 6.15 | -7.9 | 5.91 | 5.73 | 5.79 | 5.92 | 5.87 | 5.94 | 5.82 | -20.9 | 
2 | N#C/C(=C\c1cccc([N+](=O)[O-])c1)c1n[nH]c(-c2ccccc2)n1 |  |  |  |  | 56.4 |  | 85.5 |  |  |  |  |  |  |  | 108 | 
3 | N#C/C(=C\c1ccc([N+](=O)[O-])o1)c1n[nH]c(Cc2ccccc2)n1 | 6.35 | 6.12 | 6.40 | 6.12 | -7.3 | 6.54 | -8.1 | 6.40 | 5.86 | 6.21 | 6.43 | 6.21 | 6.38 | 6.31 | -20.7 | 
4 | Cc1n[nH]c(/C(C#N)=C/c2ccc([N+](=O)[O-])o2)n1 | 6.07 | 6.00 | 6.18 | 6.07 | -8.4 | 6.46 | -8.7 | 6.27 | 5.83 | 5.83 | 6.57 | 6.05 | 6.16 | 6.00 | -21.3 | 
5 | CN(C)c1ccc(/C=C(\C#N)c2n[nH]c(Cc3ccccc3)n2)cc1 | 5.46 | 5.43 | 5.60 | 5.20 | -1.8 | 5.78 | 1.2 | 5.86 | 5.60 | 5.83 | 5.49 | 5.47 |  | 5.39 | -1.01 | 
6 | Cc1n[nH]c(/C(C#N)=C/c2cccc([N+](=O)[O-])c2)n1 |  |  |  |  | 68.8 |  | 98.1 |  |  |  |  |  |  |  | 94.1 | 
7 | N#C/C(=C\c1ccc([N+](=O)[O-])o1)c1nc2ccccc2[nH]1 | 6.24 | 6.16 | 6.35 | 6.21 | -8 | 6.39 | -8.2 | 6.32 | 6.00 | 6.19 | 6.48 | 6.12 | 6.22 | 6.16 | -21.2 | 
8 | Cc1ccc(/C=C(\C#N)c2nc3ccccc3[nH]2)s1 |  |  |  |  | 5.9 | 5.68 | 64.5 | 4.70 | < 4.70 |  | < 4.70 |  |  | < 4.70 |  | Activity [16]: 47.8
9 | N#C/C(=C\c1ccc([N+](=O)[O-])s1)c1n[nH]c(Cc2ccccc2)n1 | 6.44 | 6.19 | 6.38 | 6.54 | -8.4 | 6.51 | -8.7 | 6.49 | 6.23 | 6.38 | 6.11 | 6.28 | 6.29 | 6.30 | -21.3 | 
10 | N#C/C(=C\c1ccc(Cl)s1)c1nc2ccccc2[nH]1 |  |  |  |  | 13.4 | 5.71 | 102.2 | 4.65 | < 4.70 |  | < 4.70 |  |  | < 4.70 |  | Activity [16]: 44.6
11 | N#C/C(=C\c1csc([N+](=O)[O-])c1)c1nc2ccccc2[nH]1 |  |  |  |  | 8.6 | 5.85 | 82.3 | < 4.70 | < 4.70 |  | < 4.70 |  | < 5.30 | < 4.70 |  | Activity [16]: 80
12 | N#C/C(=C\c1ccc([N+](=O)[O-])s1)c1nc2ccccc2[nH]1 | 6.80 | 6.44 | 6.80 | 6.96 | -6.5 | 6.77 | 18 | 6.82 | 6.57 | 6.80 | 6.51 | 6.48 | 6.41 | 6.49 | 20.5 | 
13 | COc1cc([C@@H]2c3cc4c(cc3[C@@H](O[C@@H]3O[C@@H]5CO[C@@H](C)O[C@H]5[C@H](O)[C@H]3O)[C@H]3COC(=O)[C@H]23)OCO4)cc(OC)c1O [ETOPOSIDE] | 5.88 | 6.66 | 6.10 | 6.39 |  |  |  | 6.28 | 5.88 | 6.27 | 6.82 | 6.15 | 7.05 | 6.42 |  | 
14 | CISPLATIN |  |  |  |  |  |  |  |  |  |  |  |  |  |  |  | pIC50 ([1]; yapc): 5.22; pIC50 ([2]; rt-112): 5.67; pIC50 ([3]; kyse-70): 5.83; pIC50 ([4]; kyse-520): 5.29; pIC50 ([6]; lclc-103h): 5.79; pIC50 [8]: 6.51; pIC50 ([9]; rt-4): 5.43; pIC50 ([10]; mcf7): 6.13; pIC50 ([11]; siso): 6.70; pIC50 ([12]; kyse-510): 6.06; pIC50 ([13]; tert-rpe1): 5.52; pIC50 ([14]; dan-g): 5.86
